Measured values from ChEMBL document CHEMBL2390869, “Evolution of novel tricyclic CRTh2 receptor antagonists from a (E)-2-cyano-3-(1H-indol-3-yl)acrylamide scaffold” (Bioorg Med Chem Lett, 2013).
≈ marks a conversion by molar mass, not a printed value. Blank lines part the entries; values can stand above or below the compound they belong to.

Key:
[1] = target: T1, Prostaglandin D2 receptor 2 (Homo sapiens, UniProt Q9Y5Y4); assay: Displacement of [3H]PGD2 from human CRTh2 receptor
T1 sequence (Q9Y5Y4 whole entry): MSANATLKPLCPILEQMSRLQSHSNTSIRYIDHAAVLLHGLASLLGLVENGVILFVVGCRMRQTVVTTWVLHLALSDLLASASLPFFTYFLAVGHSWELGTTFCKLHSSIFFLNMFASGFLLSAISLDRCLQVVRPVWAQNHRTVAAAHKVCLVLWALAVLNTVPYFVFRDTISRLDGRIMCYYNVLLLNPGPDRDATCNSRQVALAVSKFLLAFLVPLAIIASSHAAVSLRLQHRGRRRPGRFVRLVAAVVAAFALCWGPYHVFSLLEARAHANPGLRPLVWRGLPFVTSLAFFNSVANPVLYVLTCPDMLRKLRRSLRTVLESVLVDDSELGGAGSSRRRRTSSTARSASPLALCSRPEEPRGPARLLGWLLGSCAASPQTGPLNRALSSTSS
How it was run: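 Human CRTh2 binding assay run in assay buffer. IC50 reported as the mean of at least three experiments.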

[2] = target: Prostaglandin E2 receptor EP4 subtype (Homo sapiens, UniProt P35408); assay: Inhibition of PGE2 binding to human EP4 receptor
[3] = Oral bioavailability in Wistar rat at 10 mg/kg; type: ADME, organism-based; details: in vivo
How it was run: (§1)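 Single doses given to three male Wistar rats per route: 10 mg/kg orally and 1 mg/kg intravenously, as a solution in 20% propyleneglycol/80% buffer. Plasma PK parameters were derived. CL, terminal T1/2 and Vss come from the intravenous arm. AUC0–last comes from the oral arm.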

[4] = Cmax in Wistar rat at 10 mg/kg, po and 1 mg/kg, iv; type: ADME, organism-based; details: in vivo; how it was run: as §1
[5] = target: Cytochrome P450 3A4 (Homo sapiens, UniProt P08684); assay: Inhibition of CYP3A4 (unknown origin); type: ADME
[6] = Terminal half life in Wistar rat at 10 mg/kg, po and 1 mg/kg, iv; type: ADME, organism-based; details: in vivo, read-out: beta t1/2 (converted); how it was run: as §1
[7] = Stability in simulated gastric fluid after 1hr by LC/MS analysis; type: physicochemical; details: read-out: Stability
How it was run: (§2)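 Compound incubated in simulated gastric fluid for 1 h or simulated intestinal fluid for 4 h. Unchanged parent recovered and measured by LC–MS, expressed as % parent.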

[8] = AUC (0 to last) in Wistar rat at 10 mg/kg, po; type: ADME, organism-based; design: time 0 - last, dose 10 mg/kg, route oral; details: plasma; how it was run: as §1
[9] = target: T2, Prostaglandin E2 receptor EP1 subtype (Homo sapiens, UniProt P34995); assay: Antagonist activity at human EP1 receptor assessed as inhibition of PGE2-induced Ca2+ mobilization by FLIPR assay; type: functional
T2 sequence (P34995 whole entry): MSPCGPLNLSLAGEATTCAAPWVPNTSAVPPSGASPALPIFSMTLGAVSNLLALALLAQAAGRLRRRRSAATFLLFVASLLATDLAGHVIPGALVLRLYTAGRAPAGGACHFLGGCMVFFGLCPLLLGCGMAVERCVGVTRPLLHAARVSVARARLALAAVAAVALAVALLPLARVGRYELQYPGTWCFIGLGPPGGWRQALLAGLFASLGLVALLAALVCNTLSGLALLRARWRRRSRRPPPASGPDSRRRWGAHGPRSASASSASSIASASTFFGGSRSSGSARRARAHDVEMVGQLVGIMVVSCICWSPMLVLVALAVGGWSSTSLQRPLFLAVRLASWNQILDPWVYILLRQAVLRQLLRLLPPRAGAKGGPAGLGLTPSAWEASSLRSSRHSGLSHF
How it was run: (§3)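 Antagonism measured as inhibition of agonist-induced Ca2+ mobilization by FLIPR: PGE2 as agonist for human EP1 and EP3, U46619 as agonist for human TP. Values are IC50.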

[10] = Metabolic stability in rat plasma assessed as compound remaining after 4 hrs; type: ADME, cell-free; details: read-out: Stability
How it was run: (§4)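 Compound incubated in rat and human plasma for up to 4 h. Unchanged parent quantified by LC–MS, reported as % parent remaining at 4 h plus elimination half-life.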

[11] = Metabolic stability in human plasma assessed as compound remaining after 4 hrs; type: ADME, cell-free; details: read-out: Stability; how it was run: as §4
[12] = Stability in simulated intestinal fluid after 4 hrs by LC/MS analysis; type: physicochemical; details: read-out: Stability; how it was run: as §2
[13] = Volume of distribution at steady state in Wistar rat at 10 mg/kg, po and 1 mg/kg, iv; type: ADME, organism-based; details: in vivo, read-out: Vdss; how it was run: as §1
[14] = target: T3, Thromboxane A2 receptor (Homo sapiens, UniProt P21731); assay: Antagonist activity at human TP2 receptor assessed as inhibition of U46619-induced Ca2+ mobilization by FLIPR assay; type: functional; how it was run: as §3
T3 sequence (P21731 whole entry): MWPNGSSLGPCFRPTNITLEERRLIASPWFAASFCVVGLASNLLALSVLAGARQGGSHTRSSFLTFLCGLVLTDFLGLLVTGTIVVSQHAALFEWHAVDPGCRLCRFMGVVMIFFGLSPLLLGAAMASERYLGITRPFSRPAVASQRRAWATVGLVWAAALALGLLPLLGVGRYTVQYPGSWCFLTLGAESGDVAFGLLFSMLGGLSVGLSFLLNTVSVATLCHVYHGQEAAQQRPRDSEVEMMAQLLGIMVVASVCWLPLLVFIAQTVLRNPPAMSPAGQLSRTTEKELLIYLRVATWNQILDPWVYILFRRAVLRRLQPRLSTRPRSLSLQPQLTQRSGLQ

[15] = target: T4, Prostaglandin D2 receptor (Homo sapiens, UniProt Q13258); assay: Inhibition of PGD2 binding to human DP1 receptor
T4 sequence (Q13258 whole entry): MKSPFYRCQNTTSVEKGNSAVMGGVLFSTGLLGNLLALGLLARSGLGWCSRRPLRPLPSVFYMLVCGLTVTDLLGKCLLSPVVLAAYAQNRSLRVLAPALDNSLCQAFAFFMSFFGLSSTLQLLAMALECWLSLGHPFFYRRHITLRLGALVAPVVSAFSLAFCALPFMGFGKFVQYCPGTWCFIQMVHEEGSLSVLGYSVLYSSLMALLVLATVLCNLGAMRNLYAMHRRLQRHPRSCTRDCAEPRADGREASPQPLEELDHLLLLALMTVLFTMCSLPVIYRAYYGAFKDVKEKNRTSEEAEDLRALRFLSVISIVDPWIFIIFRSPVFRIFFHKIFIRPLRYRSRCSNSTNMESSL

[16] = target: Cytochrome P450 2C9 (Homo sapiens, UniProt P11712); assay: Inhibition of CYP2C9 (unknown origin); type: ADME
[17] = target: T1, Prostaglandin D2 receptor 2; assay: Displacement of [3H]PGD2 from human CRTh2 receptor in presence of human serum albumin
How it was run: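 Human CRTh2 binding assay run with 0.5% human serum albumin added to the assay buffer to mimic binding to blood proteins. IC50 is reported as the mean of at least three experiments.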

[18] = Aqueous solubility of the compound in water at pH 4.6; type: physicochemical
How it was run: (§5)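 Solubility measured in buffered aqueous solution at pH 4 and pH 7, and in water, where the final pH of the aqueous solution was 4.6.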

[19] = Solubility of the compound in buffer at pH 7; type: physicochemical; how it was run: as §5
[20] = target: Prostaglandin E2 receptor EP2 subtype (Homo sapiens, UniProt P43116); assay: Inhibition of PGE2 binding to human EP2 receptor
[21] = target: T1, Prostaglandin D2 receptor 2; assay: Antagonist activity at PGD2-induced human CRTh2 receptor activation expressed in HEK293 cells assessed as intracellular Ca2+ liberation by FLIPR assay; type: functional, cell-based
How it was run: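 HEK-293 cells stably expressing human CRTh2 were stimulated with PGD2. Antagonism of intracellular Ca2+ liberation was read by FLIPR. IC50 is the mean of at least three experiments.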

[22] = Clearance in Wistar rat at 10 mg/kg, po and 1 mg/kg, iv; type: ADME, organism-based; details: in vivo; how it was run: as §1
[23] = Solubility of the compound in buffer at pH 4; type: physicochemical; how it was run: as §5
[24] = target: T5, Prostaglandin E2 receptor EP3 subtype (Homo sapiens, UniProt P43115); assay: Antagonist activity at human EP3 receptor assessed as inhibition of PGE2-induced Ca2+ mobilization by FLIPR assay; type: functional; how it was run: as §3
T5 sequence (P43115 whole entry): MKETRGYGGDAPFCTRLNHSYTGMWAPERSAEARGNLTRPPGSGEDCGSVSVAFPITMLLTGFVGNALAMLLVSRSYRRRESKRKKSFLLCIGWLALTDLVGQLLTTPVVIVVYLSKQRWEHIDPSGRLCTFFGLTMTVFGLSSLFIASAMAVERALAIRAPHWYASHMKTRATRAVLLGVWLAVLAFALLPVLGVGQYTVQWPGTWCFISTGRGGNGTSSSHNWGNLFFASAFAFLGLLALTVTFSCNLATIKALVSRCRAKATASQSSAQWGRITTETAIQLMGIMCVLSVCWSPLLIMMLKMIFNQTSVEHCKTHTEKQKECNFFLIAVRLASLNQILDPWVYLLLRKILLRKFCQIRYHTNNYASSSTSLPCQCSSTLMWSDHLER

[25] = target: Cytochrome P450 2D6 (Homo sapiens, UniProt P10635); assay: Inhibition of CYP2D6 (unknown origin); type: ADME
Chain of Cytochrome P450 2D6 (P10635 whole entry): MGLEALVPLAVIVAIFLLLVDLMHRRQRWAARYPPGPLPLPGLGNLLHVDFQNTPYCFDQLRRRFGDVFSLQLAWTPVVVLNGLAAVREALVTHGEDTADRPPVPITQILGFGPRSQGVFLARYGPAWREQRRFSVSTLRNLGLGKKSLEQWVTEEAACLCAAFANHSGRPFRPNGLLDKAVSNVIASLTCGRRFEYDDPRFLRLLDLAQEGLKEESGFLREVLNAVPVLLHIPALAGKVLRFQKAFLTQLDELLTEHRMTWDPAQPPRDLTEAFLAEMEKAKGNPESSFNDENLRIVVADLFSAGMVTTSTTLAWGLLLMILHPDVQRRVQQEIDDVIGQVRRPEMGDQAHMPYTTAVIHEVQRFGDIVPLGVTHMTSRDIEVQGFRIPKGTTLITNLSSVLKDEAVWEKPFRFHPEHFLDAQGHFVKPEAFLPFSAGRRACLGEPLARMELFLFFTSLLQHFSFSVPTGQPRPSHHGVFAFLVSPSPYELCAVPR

Chain of Prostaglandin E2 receptor EP2 subtype (P43116 whole entry): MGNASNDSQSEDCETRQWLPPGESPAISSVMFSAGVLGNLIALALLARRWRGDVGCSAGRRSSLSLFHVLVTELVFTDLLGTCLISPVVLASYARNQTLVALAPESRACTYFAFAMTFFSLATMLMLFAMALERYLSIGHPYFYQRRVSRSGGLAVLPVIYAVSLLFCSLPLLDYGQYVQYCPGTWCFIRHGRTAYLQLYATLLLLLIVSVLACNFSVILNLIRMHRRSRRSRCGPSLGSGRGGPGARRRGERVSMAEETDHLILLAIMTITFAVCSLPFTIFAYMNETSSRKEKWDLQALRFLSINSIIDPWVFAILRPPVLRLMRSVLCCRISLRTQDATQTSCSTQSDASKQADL
Chain of Prostaglandin E2 receptor EP4 subtype (P35408 whole entry): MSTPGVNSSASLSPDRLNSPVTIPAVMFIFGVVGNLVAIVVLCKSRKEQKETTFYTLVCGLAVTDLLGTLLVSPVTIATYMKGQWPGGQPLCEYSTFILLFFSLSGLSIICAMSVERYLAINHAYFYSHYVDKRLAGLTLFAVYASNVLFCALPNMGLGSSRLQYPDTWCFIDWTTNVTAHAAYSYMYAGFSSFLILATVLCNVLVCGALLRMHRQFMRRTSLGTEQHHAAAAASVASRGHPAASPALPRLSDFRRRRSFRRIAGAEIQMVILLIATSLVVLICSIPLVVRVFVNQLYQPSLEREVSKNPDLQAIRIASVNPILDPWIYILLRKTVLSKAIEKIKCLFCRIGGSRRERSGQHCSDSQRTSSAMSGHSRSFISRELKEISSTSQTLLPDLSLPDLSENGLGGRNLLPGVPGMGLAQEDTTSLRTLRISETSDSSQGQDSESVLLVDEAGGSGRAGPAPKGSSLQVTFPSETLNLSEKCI
Chain of Cytochrome P450 3A4 (P08684 whole entry): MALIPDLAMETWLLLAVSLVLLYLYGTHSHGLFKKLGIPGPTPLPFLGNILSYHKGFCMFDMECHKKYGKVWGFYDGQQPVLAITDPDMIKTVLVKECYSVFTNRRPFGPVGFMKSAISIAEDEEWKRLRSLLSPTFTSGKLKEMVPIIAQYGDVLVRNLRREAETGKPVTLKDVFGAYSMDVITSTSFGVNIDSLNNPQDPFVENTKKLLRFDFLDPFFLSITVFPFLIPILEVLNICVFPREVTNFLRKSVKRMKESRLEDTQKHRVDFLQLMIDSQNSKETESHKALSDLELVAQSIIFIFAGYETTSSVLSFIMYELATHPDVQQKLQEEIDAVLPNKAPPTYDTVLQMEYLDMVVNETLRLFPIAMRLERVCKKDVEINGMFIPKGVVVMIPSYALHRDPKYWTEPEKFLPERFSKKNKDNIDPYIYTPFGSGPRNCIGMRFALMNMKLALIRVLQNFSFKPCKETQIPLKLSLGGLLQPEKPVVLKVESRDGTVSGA
Chain of Cytochrome P450 2C9 (P11712 whole entry): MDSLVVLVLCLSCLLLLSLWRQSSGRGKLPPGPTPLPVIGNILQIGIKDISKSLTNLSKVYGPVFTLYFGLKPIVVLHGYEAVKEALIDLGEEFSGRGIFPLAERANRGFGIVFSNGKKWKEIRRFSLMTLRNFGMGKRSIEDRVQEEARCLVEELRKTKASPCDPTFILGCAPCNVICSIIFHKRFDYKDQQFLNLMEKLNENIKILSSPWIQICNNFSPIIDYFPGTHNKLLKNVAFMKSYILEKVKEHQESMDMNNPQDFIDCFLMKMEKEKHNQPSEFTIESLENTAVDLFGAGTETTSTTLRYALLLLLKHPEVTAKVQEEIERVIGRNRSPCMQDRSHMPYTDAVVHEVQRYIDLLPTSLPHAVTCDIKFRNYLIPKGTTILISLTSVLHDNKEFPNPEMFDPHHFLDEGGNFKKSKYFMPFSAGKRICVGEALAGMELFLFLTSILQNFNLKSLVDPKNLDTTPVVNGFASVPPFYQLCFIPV

Structure (SMILES): Cc1ccc2c(/C=C(\C#N)C(=O)N(C)c3ccccc3)cn(CC(=O)O)c2c1
IC50 [1]: 690 nM

Structure (SMILES): Cc1ccc2c(c1)c(/C=C(\C#N)C(=O)N(C)c1ccccc1)cn2CC(=O)O
IC50 [1]: 7 nM

Structure (SMILES): CCCCCC(=O)N1CCc2c(c3ccccc3n2CC(=O)O)C1
IC50 [1]: 210 nM

Structure (SMILES): CN(C(=O)/C(C#N)=C/c1cn(CC(=O)O)c2ccc(F)cc12)c1ccccc1
IC50 [1]: 10 nM

Structure (SMILES): CN(C(=O)/C(C#N)=C/c1cn(CC(=O)O)c2cc(F)ccc12)c1ccccc1
IC50 [1]: 45 nM

Structure (SMILES): O=C(O)Cn1c2c(c3ccccc31)CN(C(=O)c1ccccc1)CC2
IC50 [2]: > 10000 nM | bioavailability [3]: 14% | Cmax [4]: 600 ng/mL | IC50 [5]: > 50000 nM | half-life [6]: 2.3 h | remaining at 1 h [7]: 100% | AUC(0-t) [8]: 6300 ng·h/mL | IC50 [9]: > 10000 nM | remaining at 4 h [10]: 90% | remaining at 4 h [11]: 90% | remaining at 4 h [12]: 100% | Vd [13]: 0.5 L/kg | IC50 [14]: > 25000 nM | IC50 [15]: > 10000 nM | IC50 [16]: > 15000 nM | IC50 [17]: 15 nM | solubility [18]: 64 µg/mL (≈ 191 µM) | solubility [19]: 810 µg/mL (≈ 2420 µM) | IC50 [1]: 17 nM | IC50 [20]: > 10000 nM | IC50 [21]: 170 nM | clearance [22]: 4.6 mL/min/kg | solubility [23]: 515 µg/mL (≈ 1540 µM) | IC50 [24]: > 10000 nM | IC50 [25]: > 50000 nM

Structure (SMILES): CC(=O)N1CCc2c(c3ccccc3n2CC(=O)O)C1
IC50 [1]: 1600 nM

Structure (SMILES): CN(C(=O)/C(C#N)=C/c1cn(CC(=O)O)c2cccc(Cl)c12)c1ccccc1
IC50 [1]: 5 nM

Structure (SMILES): O=C(O)Cn1c2c(c3ccccc31)CN(C(=O)Cc1ccccc1)CC2
IC50 [1]: 200 nM

Structure (SMILES): Cc1cccc2c(/C=C(\C#N)C(=O)N(C)c3ccccc3)cn(CC(=O)O)c12
IC50 [1]: 140 nM

More lines, now with the values ahead:

IC50 [1]: 290 nM
Structure (SMILES): CN(C(=O)/C(C#N)=C/c1cn(CC(=O)O)c2cc(Cl)ccc12)c1ccccc1

IC50 [1]: 60 nM
Structure (SMILES): N#C/C(=C\c1cn(CC(=O)O)c2ccccc12)C(=O)N1CCc2ccccc21

IC50 [1]: 2600 nM
Structure (SMILES): N#C/C(=C\c1cn(CCCC(=O)O)c2ccccc12)C(=O)Nc1ccccc1

IC50 [1]: 560 nM
Structure (SMILES): O=C(O)Cn1cc(/C=C(\Cl)C(=O)Nc2ccccc2)c2ccccc21

IC50 [1]: 5900 nM
Structure (SMILES): N#C/C(=C\c1cn(CCC(=O)O)c2ccccc12)C(=O)Nc1ccccc1

IC50 [1]: 10 nM
Structure (SMILES): N#C/C(=C\c1cn(CC(=O)O)c2ccccc12)C(=O)N(CCc1ccccc1)c1ccccc1

IC50 [1]: 15 nM
Structure (SMILES): CN(C(=O)/C(C#N)=C/c1cn(CC(=O)O)c2ccccc12)c1ccccc1
